According to ChEMBL document CHEMBL2331149, “Towards dual antithrombotic compounds - balancing thrombin inhibitory and fibrinogen GPIIb/IIIa binding inhibitory activities of 2,3-dihydro-1,4-benzodioxine derivatives through regio- and stereoisomerism” (Eur J Med Chem, 2013):

Key:
[1] = target: Integrin alpha-IIb/beta-3 (Homo sapiens, UniProt P05106+P08514); test: Inhibition of biotinylated fibrinogen binding to human GP 2b/3a after 2 hrs by solid-phase competitive displacement assay; assay type: protein-complex assay
Outline: (§1)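 Solid-phase competition with isolated human receptor (GPIIb/IIIa or GPV/IIIa) adsorbed overnight at 4 °C in Tris/NaCl buffer with 1 mM Ca2+, Mg2+ and Mn2+, pH 7.4. Blocked with 1% BSA. Serially diluted compounds plus biotinylated human fibrinogen incubated 2 h at room temperature. Bound fibrinogen detected with peroxidase anti-biotin antibody and chemiluminescence. Duplicates, at least three runs; IC50 from sigmoid fit.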

Coagulation factor X = Coagulation factor X (Homo sapiens, UniProt P00742); test: Inhibition of factor 10a (unknown origin) using S-2222 as substrate preincubated with enzyme for 15 mins prior to substrate addition measured every 10 s by amidolytic method
Outline: (§2)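 Chromogenic amidolytic assay read at 405 nm, 25 °C, with final enzyme levels: thrombin 0.5 NIH E/mL with S-2238 at 20 and 40 µM; factor Xa 1 mBAEE E/mL with S-2222 at 100 and 200 µM; trypsin 0.5 nkat/mL with S-2222 at 50 and 100 µM. Inhibitor diluted from DMSO stock to 0.5–100 µM, three concentrations, triplicate. Ki by Cheng–Prusoff from initial rates, averaged over all combinations.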

Trypsin = Trypsin (Homo sapiens, UniProt P07477+P07478+P35030); test: Inhibition of trypsin (unknown origin) using S-2222 as substrate preincubated with enzyme for 15 mins prior to substrate addition measured every 10 s by amidolytic method; assay type: protein assay; outline: as §2
Integrin alpha-V/beta-3 = Integrin alpha-V/beta-3 (Homo sapiens, UniProt P05106+P06756); test: Inhibition of biotinylated fibrinogen binding to human alphavbeta3 integrin receptor after 2 hrs by solid-phase competitive displacement assay; assay type: protein-complex assay; outline: as §1
Homo sapiens [2] = species: Homo sapiens; test: Selectivity ratio of Ki for factor 10a (unknown origin) to Ki for thrombin (unknown origin)
Homo sapiens [3] = species: Homo sapiens; test: Selectivity ratio of Ki for trypsin (unknown origin) to Ki for thrombin (unknown origin)
Prothrombin = Prothrombin (Homo sapiens, UniProt P00734); test: Inhibition of thrombin (unknown origin) using S-2238 as substrate preincubated with enzyme for 15 mins prior to substrate addition measured every 10 s by amidolytic method; outline: as §2

| IC50 [1] [µM] | Ki (Coagulation factor X) [µM] | Ki (Trypsin) [µM] | IC50 (Integrin alpha-V/beta-3) [µM] | Ratio Ki (Homo sapiens [2]) | Ratio Ki (Homo sapiens [3]) | Ki (Prothrombin) [µM] | Structure (SMILES) |
| --- | --- | --- | --- | --- | --- | --- | --- |
| > 200 | 2.7 | 0.21 | > 200 | 35.9 | 2.71 | 0.0778 | CCOC(=O)C(=O)N(Cc1ccccc1)c1ccc2c(c1)O[C@@H](COc1ccc(C(=N)N)cc1)CO2.O=C(O)C(F)(F)F |
| 1.21 | 5.19 | 1.55 | > 200 | 1.3 | 0.3 | 5.18 | N=C(N)c1ccc(OC[C@@H]2COc3cc(N(Cc4ccccc4)C(=O)C(=O)O)ccc3O2)cc1 |
| > 200 | 0.637 | 0.894 | > 200 | 0.95 | 1.32 | 0.675 | CCOC(=O)C(=O)N(Cc1ccccc1)c1ccc2c(c1)O[C@H](COc1ccc(C(=N)N)cc1)CO2.O=C(O)C(F)(F)F |
| 0.665 | 1.96 | 0.463 | > 200 | 1.17 | 0.28 | 1.67 | N=C(N)c1ccc(OC[C@H]2COc3cc(N(Cc4ccccc4)C(=O)C(=O)O)ccc3O2)cc1 |
| 17.6 | 1.27 | 1.37 | > 200 | 0.47 | 0.51 | 2.69 | N=C(N)c1ccc(OC[C@@H]2COc3ccc(N(Cc4ccccc4)C(=O)C(=O)O)cc3O2)cc1 |
| > 200 | 1.51 | 0.283 | > 200 | 3.46 | 0.65 | 0.436 | CCOC(=O)C(=O)N(Cc1ccccc1)c1ccc2c(c1)OC[C@H](COc1ccc(C(=N)N)cc1)O2.O=C(O)C(F)(F)F |
| > 200 | 2.15 | 0.644 | > 200 | 1.3 | 0.39 | 1.65 | CCOC(=O)C(=O)N(Cc1ccccc1)c1ccc2c(c1)OC[C@@H](COc1ccc(C(=N)N)cc1)O2.O=C(O)C(F)(F)F |
| 42.6 | 5.08 | 0.267 | > 200 | 19.1 | 1 | 0.266 | N=C(N)c1ccc(OC[C@H]2COc3ccc(N(Cc4ccccc4)C(=O)C(=O)O)cc3O2)cc1 |
